ChEMBL document CHEMBL1152507, “An extended study of dimeric phenyl tropanes” (Bioorg Med Chem, 2009)

Legend:
[1] = target: Sodium-dependent dopamine transporter (Homo sapiens, UniProt Q01959); test: Displacement of [125I]methyl 3-(4-iodophenyl)-8-methyl-8-aza-bicyclo[3.2.1]octane-2-carboxylate from human recombinant DAT expressed in african green monkey COS1 cells by liquid scintillation counting; assay type: cell-based, COS-1
In short: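 Membranes from COS-1 cells stably expressing cloned human transporter; cells scraped, homogenized in ice-cold 150 mM NaCl/50 mM Tris/20 mM EDTA, pelleted at 12,000g, resuspended in PBSCM, stored at -80 °C. 5 µg protein/well incubated with test drug and 0.1–0.25 nM 125I-radioligand for 1 h at 20 °C. Filtered on PEI-presoaked GF/B filters, washed thrice with ice-cold water.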

[2] = target: Sodium-dependent serotonin transporter (Homo sapiens, UniProt P31645); test: Displacement of [125I]methyl 3-(4-iodophenyl)-8-methyl-8-aza-bicyclo[3.2.1]octane-2-carboxylate from human recombinant SERT expressed in african green monkey COS1 cells by liquid scintillation counting; assay type: cell-based, COS-1
In short: (§1)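 Membranes from COS-1 cells stably expressing cloned human transporter; cells scraped, homogenized in ice-cold 150 mM NaCl/50 mM Tris/20 mM EDTA, pelleted at 12,000g, resuspended in PBSCM, stored at -80 °C. Filtered on PEI-presoaked GF/B filters, washed thrice with ice-cold water.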

[3] = target: Sodium-dependent noradrenaline transporter (Homo sapiens, UniProt P23975); test: Displacement of [125I]methyl 3-(4-iodophenyl)-8-methyl-8-aza-bicyclo[3.2.1]octane-2-carboxylate from human recombinant NET expressed in african green monkey COS1 cells by liquid scintillation counting; assay type: cell-based, COS-1; in short: as §1
Homo sapiens [4] = species on record: Homo sapiens; test: Selectivity ratio of Ki for human SERT to Ki for human DAT
Homo sapiens [5] = species on record: Homo sapiens; test: Selectivity ratio of Ki for human NET to Ki for human DAT

Chain of Sodium-dependent noradrenaline transporter (P23975 whole entry): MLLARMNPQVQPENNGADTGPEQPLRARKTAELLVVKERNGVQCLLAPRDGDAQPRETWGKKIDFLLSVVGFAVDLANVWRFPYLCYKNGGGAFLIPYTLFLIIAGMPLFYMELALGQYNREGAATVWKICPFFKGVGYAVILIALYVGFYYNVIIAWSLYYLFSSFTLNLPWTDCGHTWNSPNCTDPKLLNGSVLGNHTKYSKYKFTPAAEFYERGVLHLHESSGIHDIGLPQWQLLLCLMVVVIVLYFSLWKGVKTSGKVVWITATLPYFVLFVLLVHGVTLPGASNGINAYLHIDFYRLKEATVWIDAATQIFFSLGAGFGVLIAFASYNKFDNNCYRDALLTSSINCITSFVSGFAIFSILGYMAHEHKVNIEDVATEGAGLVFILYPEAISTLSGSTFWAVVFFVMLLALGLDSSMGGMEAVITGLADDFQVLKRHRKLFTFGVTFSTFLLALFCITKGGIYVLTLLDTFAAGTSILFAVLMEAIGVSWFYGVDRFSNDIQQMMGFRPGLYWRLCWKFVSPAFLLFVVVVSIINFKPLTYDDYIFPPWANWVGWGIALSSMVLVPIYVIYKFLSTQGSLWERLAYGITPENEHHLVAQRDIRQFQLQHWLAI
Chain of Sodium-dependent dopamine transporter (Q01959 whole entry): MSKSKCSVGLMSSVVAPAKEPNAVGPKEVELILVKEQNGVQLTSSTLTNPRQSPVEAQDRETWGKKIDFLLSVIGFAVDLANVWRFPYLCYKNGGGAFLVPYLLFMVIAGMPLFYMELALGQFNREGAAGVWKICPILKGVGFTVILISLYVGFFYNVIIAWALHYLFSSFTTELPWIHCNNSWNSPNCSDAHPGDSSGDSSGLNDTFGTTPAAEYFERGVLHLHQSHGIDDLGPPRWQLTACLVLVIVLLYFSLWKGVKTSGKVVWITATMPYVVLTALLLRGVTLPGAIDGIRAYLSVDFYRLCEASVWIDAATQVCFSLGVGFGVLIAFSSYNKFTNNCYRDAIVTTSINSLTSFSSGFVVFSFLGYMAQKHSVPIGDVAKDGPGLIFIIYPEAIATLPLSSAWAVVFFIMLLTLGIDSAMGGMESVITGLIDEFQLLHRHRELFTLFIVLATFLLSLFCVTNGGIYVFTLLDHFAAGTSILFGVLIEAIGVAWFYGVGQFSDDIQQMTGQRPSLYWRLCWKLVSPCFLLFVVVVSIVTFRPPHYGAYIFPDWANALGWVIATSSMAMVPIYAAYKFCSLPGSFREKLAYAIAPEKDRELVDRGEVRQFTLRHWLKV
Chain of Sodium-dependent serotonin transporter (P31645 whole entry): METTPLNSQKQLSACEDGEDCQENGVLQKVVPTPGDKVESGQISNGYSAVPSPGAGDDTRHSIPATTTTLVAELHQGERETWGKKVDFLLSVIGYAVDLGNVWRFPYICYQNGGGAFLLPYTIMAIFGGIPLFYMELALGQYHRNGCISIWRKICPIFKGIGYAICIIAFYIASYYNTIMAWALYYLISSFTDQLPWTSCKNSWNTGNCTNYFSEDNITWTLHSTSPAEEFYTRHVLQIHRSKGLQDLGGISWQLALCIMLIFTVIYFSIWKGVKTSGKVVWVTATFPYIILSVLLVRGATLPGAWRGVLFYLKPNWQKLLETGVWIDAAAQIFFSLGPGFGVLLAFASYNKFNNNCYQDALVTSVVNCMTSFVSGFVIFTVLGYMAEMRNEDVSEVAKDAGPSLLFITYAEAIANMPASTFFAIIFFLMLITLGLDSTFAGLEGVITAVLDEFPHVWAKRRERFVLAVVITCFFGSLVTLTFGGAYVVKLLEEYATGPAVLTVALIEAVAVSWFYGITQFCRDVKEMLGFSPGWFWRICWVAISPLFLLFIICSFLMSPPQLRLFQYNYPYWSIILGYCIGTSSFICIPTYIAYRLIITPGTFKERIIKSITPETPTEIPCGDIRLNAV

Structure (SMILES)	Ki [1]	Ki [2]	Ki [3]	Ratio Ki (Homo sapiens [4])	Ratio Ki (Homo sapiens [5])
CN1C2CCC1[C@@H](C(=O)Nc1ccc(CCNC(=O)[C@H]3C4CCC(C[C@@H]3c3ccc(Cl)cc3)N4C)cc1)[C@@H](c1ccc(Cl)cc1)C2 (stereo partly specified)	6.6 nM	2600 nM	180 nM	390	27
CN1C2CCC1[C@@H](C(=O)OCc1cn(CCCCCCCOC(=O)[C@H]3C4CCC(C[C@@H]3c3ccc(Cl)cc3)N4C)nn1)[C@@H](c1ccc(Cl)cc1)C2 (stereo partly specified)	3.9 nM	3.5 nM	20 nM	0.89	5.1
CN1C2CCC1[C@@H](C(=O)N[C@H]1CC[C@H](NC(=O)[C@H]3C4CCC(C[C@@H]3c3ccc(-c5ccsc5)cc3)N4C)CC1)[C@@H](c1ccc(-c3ccsc3)cc1)C2	1300 nM	810 nM	5000 nM	0.62	3.8
CN1C2CCC1[C@@H](C(=O)N[C@H]1CC[C@H](NC(=O)[C@H]3C4CCC(C[C@@H]3c3ccc(Cl)cc3)N4C)CC1)[C@@H](c1ccc(Cl)cc1)C2	890 nM	4000 nM	4900 nM	4.6	5.5
CN1C2CCC1[C@@H](C(=O)NCc1ccc(CNC(=O)[C@H]3C4CCC(C[C@@H]3c3ccc(-c5ccsc5)cc3)N4C)cc1)[C@@H](c1ccc(-c3ccsc3)cc1)C2	93 nM	160 nM	620 nM	1.7	6.7
CN1C2CCC1[C@@H](C(=O)NCCCCCCCCCCNC(=O)[C@H]1C3CCC(C[C@@H]1c1ccc(-c4ccsc4)cc1)N3C)[C@@H](c1ccc(-c3ccsc3)cc1)C2	350 nM	250 nM	1500 nM	0.72	4.4
CN1C2CCC1[C@@H](C(=O)OCc1cn(CCOC(=O)[C@H]3C4CCC(C[C@@H]3c3ccc(Cl)cc3)N4C)nn1)[C@@H](c1ccc(Cl)cc1)C2 (stereo partly specified)	16 nM	27 nM	120 nM	1.6	7.3
CN1C2CCC1[C@@H](C(=O)Nc1ccc(NC(=O)[C@H]3C4CCC(C[C@@H]3c3ccc(Cl)cc3)N4C)cc1)[C@@H](c1ccc(Cl)cc1)C2	690 nM	3200 nM	5400 nM	4.6	7.8
CN1C2CCC1[C@@H](C(=O)NCc1ccc(CCNC(=O)[C@H]3C4CCC(C[C@@H]3c3ccc(Cl)cc3)N4C)cc1)[C@@H](c1ccc(Cl)cc1)C2 (stereo partly specified)	20 nM	65 nM	100 nM	3.3	5.2
CN1C2CCC1[C@@H](C(=O)NCc1ccc(CCNC(=O)[C@H]3C4CCC(C[C@@H]3c3ccc(-c5ccsc5)cc3)N4C)cc1)[C@@H](c1ccc(-c3ccsc3)cc1)C2 (stereo partly specified)	160 nM	62 nM	1300 nM	0.38	8.2
CN1C2CCC1[C@@H](C(=O)Nc1ccc(CNC(=O)[C@H]3C4CCC(C[C@@H]3c3ccc(Cl)cc3)N4C)cc1)[C@@H](c1ccc(Cl)cc1)C2 (stereo partly specified)	21 nM	1500 nM	810 nM	74	39
CN1C2CCC1[C@@H](C(=O)OCCCCCn1ccnn1)[C@@H](c1ccc(Cl)cc1)C2 (stereo partly specified)	5.5 nM	20 nM	380 nM	3.6	69
CN1C2CCC1[C@@H](C(=O)OCc1cn(CCCCCCOC(=O)[C@H]3C4CCC(C[C@@H]3c3ccc(Cl)cc3)N4C)nn1)[C@@H](c1ccc(Cl)cc1)C2 (stereo partly specified)	1 nM	0.86 nM	8.5 nM	0.86	8.5
COC(=O)[C@@H]1C2CCC(C[C@@H]1c1ccc(I)cc1)N2C (stereo partly specified)	3.9 nM	4.2 nM	19 nM	1.1	4.9
CN1C2CCC1[C@@H](C(=O)NCCCCCCNC(=O)[C@H]1C3CCC(C[C@@H]1c1ccc(-c4ccsc4)cc1)N3C)[C@@H](c1ccc(-c3ccsc3)cc1)C2	540 nM	2100 nM	2200 nM	4	4
CN1C2CCC1[C@@H](C(=O)NCCCCCCCCNC(=O)[C@H]1C3CCC(C[C@@H]1c1ccc(-c4ccsc4)cc1)N3C)[C@@H](c1ccc(-c3ccsc3)cc1)C2	690 nM	470 nM	1700 nM	0.68	2.4
CN1C2CCC1[C@@H](C(=O)NCCC1CCN(C(=O)[C@H]3C4CCC(C[C@@H]3c3ccc(Cl)cc3)N4C)CC1)[C@@H](c1ccc(Cl)cc1)C2 (stereo partly specified)	180 nM	2500 nM	440 nM	14	2.5
CN1C2CCC1[C@@H](C(=O)Nc1ccc(NC(=O)[C@H]3C4CCC(C[C@@H]3c3ccc(-c5ccsc5)cc3)N4C)cc1)[C@@H](c1ccc(-c3ccsc3)cc1)C2	210 nM	270 nM	1900 nM	1.3	9.4
COC(=O)[C@@H]1C2CCC(C[C@@H]1c1ccc(-c3ccsc3)cc1)N2C (stereo partly specified)	2.5 nM	0.58 nM	26 nM	0.24	10
CN1C2CCC1[C@@H](C(=O)Nc1ccc(CCNC(=O)[C@H]3C4CCC(C[C@@H]3c3ccc(-c5ccsc5)cc3)N4C)cc1)[C@@H](c1ccc(-c3ccsc3)cc1)C2 (stereo partly specified)	710 nM	340 nM	3300 nM	0.48	4.6
CN1C2CCC1[C@@H](C(=O)Nc1ccc(CNC(=O)[C@H]3C4CCC(C[C@@H]3c3ccc(-c5ccsc5)cc3)N4C)cc1)[C@@H](c1ccc(-c3ccsc3)cc1)C2 (stereo partly specified)	800 nM	730 nM	2700 nM	0.92	3.4
CN1C2CCC1[C@@H](C(=O)NCc1cccc(CNC(=O)[C@H]3C4CCC(C[C@@H]3c3ccc(-c5ccsc5)cc3)N4C)c1)[C@@H](c1ccc(-c3ccsc3)cc1)C2	230 nM	860 nM	1200 nM	3.7	5.1
COC(=O)[C@@H]1C2CCC(C[C@@H]1c1ccc(Cl)cc1)N2C (stereo partly specified)	2.7 nM	–	–	–	–
